# Assay results taken from ChEMBL document CHEMBL5653625, “P21-Activated Kinase Inhibitors FRAX486 and IPA3: Inhibition of Prostate Stromal Cell Growth and Effects on Smooth Muscle Contraction in the Human Prostate” (PLoS One, 2016).
# Active and inactive are the calls of the source. No cut-off for these calls is given here.
# Assays:
# [1] = test system: WPMY-1; assay: Inhibition of actin filament organization in human WPMY-1 cells at 1 to 10 uM incubated for 24 hrs by FITC-coupled phalloidin staining based laser scanning microscopy; format: functional, cell-based; conditions: dose 1-10 µM
# Summary of the method: (§1)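 Serum-starved WPMY-1 cells grown on chamber slides with inhibitor (1–10 µM) or DMSO for 24 h, then stained for F-actin with FITC-labeled phalloidin and imaged by laser scanning confocal microscopy; filament bundles, protrusions and cell shape judged visually against solvent controls; representative images from 5 independent experiments.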
# [2] = Cytotoxicity against human WPMY-1 cells assessed as cell survival rate at 10 uM incubated for 48 to 72 hrs by WST-8 assay; format: toxicity, cell-based; conditions: time 48-72 hrs, read-out: Survival
# Summary of the method: (§2)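 WPMY-1 human prostate stromal cells kept in RPMI 1640 with 10% FCS and 1% penicillin/streptomycin, 37°C, 5% CO2; switched to FCS-free medium before treatment. Seeded 20,000 cells/well, grown 24 h, then exposed to inhibitor or DMSO (1, 5, 10 µM) for 24, 48 or 72 h with separate controls per period. WST-8 (CCK-8) added, absorbance 450 nm after 2 h at 37°C; 5 independent experiments, means ±SEM.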
# [3] = Inhibition of actin filament organization in human WPMY-1 cells assessed as rounded cell shape without protrusion at 5 to 10 uM incubated for 24 hrs by FITC-coupled phalloidin staining based laser scanning microscopy; format: functional; conditions: dose 5-10 µM; summary of the method: as §1
# [4] = Cytotoxicity against human WPMY-1 cells assessed as cell survival rate at 1 uM incubated for 24 to 72 hrs by WST-8 assay; format: toxicity, cell-based; conditions: time 24-72 hrs, read-out: Survival; summary of the method: as §2
# [5] = species on record: Homo sapiens; assay: Inhibition of electric field stimulation induced prostate cancer patient derived human Prostate gland strips contraction assessed as reduction in KCl-induced contraction at 100 uM by organ-bath analysis; format: functional, tissue-based
# Summary of the method: (§3)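 Human prostate strips (6 x 3 x 3 mm) in aerated (95% O2/5% CO2) Krebs-Henseleit, 37°C, pH 7.4, resting tone 4.9 mN after 45 min equilibration; reference contraction to 80 mM KCl, washout, then inhibitor or DMSO added before cumulative noradrenaline, phenylephrine or endothelin concentration-response curves or EFS frequency-response curves; tension expressed as % of KCl contraction.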
# [6] = species on record: Homo sapiens; assay: Inhibition of noradrenaline induced prostate cancer patient derived human Prostate gland strips contraction assessed as reduction in KCl-induced contraction at 300 uM by organ-bath analysis; format: functional, tissue-based; summary of the method: as §3
# [7] = test system: WPMY-1; assay: Inhibition of actin filament organization in human WPMY-1 cells at 1 uM incubated for 24 hrs by FITC-coupled phalloidin staining based laser scanning microscopy; format: functional, cell-based; summary of the method: as §1
# [8] = Cytotoxicity against human WPMY-1 cells assessed as reduction in cell viability at 1 to 10 uM incubated for 24 hrs by WST-8 assay; format: toxicity, cell-based; conditions: wpmy-1, 24 h, dose 1-10 µM
# [9] = test system: WPMY-1; assay: Inhibition of actin filament organization in human WPMY-1 cells assessed as reduction in degree of actin polymerization at 1 uM incubated for 24 hrs by FITC-coupled phalloidin staining based laser scanning microscopy; format: functional, cell-based; summary of the method: as §1
# [10] = Cytotoxicity against human WPMY-1 cells assessed as reduction in cell proliferation at 1 to 10 uM incubated for 24 hrs by EdU incorporation assay; format: toxicity, cell-based; set-up: scale not given: the % may be the effect or the level left; conditions: wpmy-1, 24 h, dose 1-10 µM
# [11] = species on record: Homo sapiens; assay: Inhibition of electric field stimulation induced prostate cancer patient derived human Prostate gland strips contraction assessed as reduction in KCl-induced contraction at 300 uM at 32 Hz frequency by organ-bath analysis; format: functional, tissue-based; summary of the method: as §3
# [12] = species on record: Homo sapiens; assay: Inhibition of phenylephrine induced prostate cancer patient derived human Prostate gland strips contraction assessed as reduction in KCl-induced contraction at 300 uM by organ-bath analysis; format: functional, tissue-based; summary of the method: as §3
# [13] = test system: WPMY-1; assay: Inhibition of actin filament organization in human WPMY-1 cells assessed as degeneration of protrusions at 1 uM incubated for 24 hrs by FITC-coupled phalloidin staining based laser scanning microscopy; format: functional, cell-based; summary of the method: as §1
# [14] = Cytotoxicity against human WPMY-1 cells assessed as reduction in cell viability at 1 to 10 uM incubated for 24 to 72 hrs by WST-8 assay; format: toxicity, cell-based; conditions: wpmy-1, 10 µM, TDE = time-dependent effect, dose lower 1 µM, time lower 24 hrs, dose upper 10 µM, time upper 72 hrs
# [15] = species on record: Homo sapiens; assay: Inhibition of endothelin-2 induced prostate cancer patient derived human Prostate gland strips contraction assessed as reduction in KCl-induced contraction at 30 uM by organ-bath analysis; format: functional, tissue-based; summary of the method: as §3
# [16] = target: Serine/threonine-protein kinase PAK 3 (Homo sapiens, UniProt O75914); assay: Inhibition of full length PAK3 (unknown origin) assessed s reduction in substrate phosphorylation using peptide as substrate by FRET based Z-LYTE kinase assay
# [17] = Cytotoxicity against human WPMY-1 cells assessed as cell survival rate at 1 uM incubated for 24 hrs by WST-8 assay; format: toxicity, cell-based; conditions: read-out: Survival; summary of the method: as §2
# [18] = species on record: Homo sapiens; assay: Inhibition of phenylephrine induced prostate cancer patient derived human Prostate gland strips contraction assessed as reduction in KCl-induced contraction at 30 uM by organ-bath analysis; format: functional, tissue-based; summary of the method: as §3
# [19] = target: Serine/threonine-protein kinase PAK 2 (Homo sapiens, UniProt Q13177); assay: Inhibition of full length PAK2 (unknown origin) assessed s reduction in substrate phosphorylation using peptide as substrate by FRET based Z-LYTE kinase assay
# [20] = species on record: Homo sapiens; assay: Inhibition of noradrenaline induced prostate cancer patient derived human Prostate gland strips contraction assessed as reduction in KCl-induced contraction at 30 uM by organ-bath analysis; format: functional, tissue-based; summary of the method: as §3
# [21] = Effect on DISC1 knockdown-elicited synaptic changes in rat cortical neurons assessed as prevention of spine size reduction preincubated for 60 mins followed by APV WD solution addition and measured after 20 mins by immunofluorescence analysis; format: functional, cell-based; conditions: cortical neurone
# [22] = species on record: Homo sapiens; assay: Inhibition of endothelin-1 induced prostate cancer patient derived human Prostate gland strips contraction assessed as reduction in KCl-induced contraction at 10 uM by organ-bath analysis; format: functional, tissue-based; summary of the method: as §3
# [23] = species on record: Homo sapiens; assay: Inhibition of electric field stimulation induced prostate cancer patient derived human Prostate gland strips contraction assessed as reduction in KCl-induced contraction at 10 uM by organ-bath analysis; format: functional, tissue-based; summary of the method: as §3
# [24] = species on record: Homo sapiens; assay: Inhibition of electric field stimulation induced prostate cancer patient derived human Prostate gland strips contraction assessed as reduction in KCl-induced contraction at 30 uM at 2 to 32 Hz frequency by organ-bath analysis; format: functional, tissue-based; summary of the method: as §3
# [25] = species on record: Homo sapiens; assay: Inhibition of endothelin-1 induced prostate cancer patient derived human Prostate gland strips contraction assessed as reduction in KCl-induced contraction at 30 uM by organ-bath analysis; format: functional, tissue-based; summary of the method: as §3
# [26] = Cytotoxicity against human WPMY-1 cells assessed as cell survival rate at 5 to 10 uM incubated for 48 to 72 hrs by WST-8 assay; format: toxicity, cell-based; conditions: dose lower 5 µM, time lower 48 hrs, dose upper 10 µM, time upper 72 hrs, read-out: Survival; summary of the method: as §2
# Serine/threonine-protein kinase PAK 2, sequence (Q13177 whole entry): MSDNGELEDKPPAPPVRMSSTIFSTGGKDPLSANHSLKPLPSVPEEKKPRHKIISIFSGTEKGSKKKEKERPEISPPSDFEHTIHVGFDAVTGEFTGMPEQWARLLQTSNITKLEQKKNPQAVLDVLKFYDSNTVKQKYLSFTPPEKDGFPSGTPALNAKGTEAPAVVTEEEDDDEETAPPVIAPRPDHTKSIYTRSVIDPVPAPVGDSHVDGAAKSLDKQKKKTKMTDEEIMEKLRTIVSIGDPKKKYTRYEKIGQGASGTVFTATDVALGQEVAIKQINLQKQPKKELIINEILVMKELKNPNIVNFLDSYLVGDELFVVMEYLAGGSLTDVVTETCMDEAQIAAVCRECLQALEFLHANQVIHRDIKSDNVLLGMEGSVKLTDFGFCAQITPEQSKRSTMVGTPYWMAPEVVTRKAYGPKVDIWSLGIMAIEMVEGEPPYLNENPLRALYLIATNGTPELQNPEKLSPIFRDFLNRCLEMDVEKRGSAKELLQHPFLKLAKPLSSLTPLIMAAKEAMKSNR
# Serine/threonine-protein kinase PAK 3, sequence (O75914 whole entry): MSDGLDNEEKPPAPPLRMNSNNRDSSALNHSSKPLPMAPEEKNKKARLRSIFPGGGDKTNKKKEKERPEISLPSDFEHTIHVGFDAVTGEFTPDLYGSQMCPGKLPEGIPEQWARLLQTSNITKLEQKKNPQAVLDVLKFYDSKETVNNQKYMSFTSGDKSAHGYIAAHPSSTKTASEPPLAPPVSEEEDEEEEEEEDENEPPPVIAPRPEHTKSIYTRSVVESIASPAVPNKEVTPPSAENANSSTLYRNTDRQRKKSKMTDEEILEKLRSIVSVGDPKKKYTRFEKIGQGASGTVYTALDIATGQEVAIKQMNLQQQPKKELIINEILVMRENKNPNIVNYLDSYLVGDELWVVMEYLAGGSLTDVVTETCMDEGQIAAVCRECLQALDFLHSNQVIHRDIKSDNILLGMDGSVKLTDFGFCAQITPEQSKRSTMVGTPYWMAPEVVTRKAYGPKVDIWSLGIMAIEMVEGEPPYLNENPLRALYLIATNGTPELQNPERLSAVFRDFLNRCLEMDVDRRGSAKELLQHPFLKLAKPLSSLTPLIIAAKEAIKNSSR
smiles,measurement,setting,value
Oc1ccc2ccccc2c1SSc1c(O)ccc2ccccc12,inhibition,[1],Dose-Dependent Effect
same,viability at 10 µM,[2],1%
same,inhibition (INH),[3],100%
same,viability at 1 µM,[4],55%
same,inhibition,[5],inactive
same,inhibition,[6],inactive
same,inhibition,[7],Active
same,Activity,[8],Dose-Dependent Effect
same,inhibition,[9],Active
same,Activity,[10],41%
same,inhibition,[11],Active
same,inhibition,[12],inactive
same,inhibition,[13],Active
same,Activity,[14],Tde
CCn1c(=O)c(-c2ccc(Cl)cc2Cl)cc2cnc(Nc3ccc(N4CCNCC4)c(F)c3)nc21,inhibition,[1],Dose-Dependent Effect
same,inhibition,[15],Active
same,IC50,[16],10 nM
same,"viability at 24 h, 1 µM",[17],55%
same,inhibition,[18],inactive
same,IC50,[19],10 nM
same,inhibition (INH),[3],100%
same,inhibition,[20],inactive
same,EC50,[21],500 nM
same,inhibition,[22],inactive
same,inhibition,[23],inactive
same,inhibition,[7],Active
same,Activity,[8],Dose-Dependent Effect
same,inhibition,[9],Active
same,Activity,[10],45%
same,inhibition,[24],Active
same,inhibition,[13],Active
same,inhibition,[25],Active
same,viability at up to 10 µM,[26],1%
same,Activity,[14],Tde
